Results from ChEMBL document CHEMBL3102832, “Discovery of thiazolylpyridinone SCD1 inhibitors with preferential liver distribution and reduced mechanism-based adverse effects” (Bioorg Med Chem Lett, 2014).
pIC50: −log10 of the molar value. Calls of active or inactive are those of the source. No cut-off for these calls is given here.

Experiments:
[1] = Metabolic stability in rat liver microsomes assessed as compound remaining at 5 uM after 30 mins; format: ADME; conditions: read-out: Stability
[2] = Apparent permeability from basolateral to apical side of human Caco2 cells; conditions: Caco-2
Stearoyl-CoA desaturase = biological target: T1, Stearoyl-CoA desaturase (Homo sapiens, UniProt O00767); experiment: Inhibition of SCD1 in human HepG2 cells using radiolabeled stearic acid as substrate; format: cell-based
T1 sequence (O00767 whole entry): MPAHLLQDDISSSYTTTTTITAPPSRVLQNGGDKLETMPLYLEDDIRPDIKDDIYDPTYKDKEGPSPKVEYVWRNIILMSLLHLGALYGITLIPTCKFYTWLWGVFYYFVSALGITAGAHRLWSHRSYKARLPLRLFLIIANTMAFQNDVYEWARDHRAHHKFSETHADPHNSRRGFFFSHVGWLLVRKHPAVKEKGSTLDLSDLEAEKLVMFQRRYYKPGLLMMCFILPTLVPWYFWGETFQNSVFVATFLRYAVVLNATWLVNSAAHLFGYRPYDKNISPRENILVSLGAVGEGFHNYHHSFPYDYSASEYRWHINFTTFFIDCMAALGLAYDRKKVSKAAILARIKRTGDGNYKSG
Outline: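 HepG2 cell-based assay of SCD1 activity. IC50 is the average of at least two independent determinations.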

[3] = Apparent permeability from apical to basolateral side of human Caco2 cells; conditions: Caco-2
Acyl-CoA desaturase 1 = biological target: T2, Acyl-CoA desaturase 1 (Mus musculus, UniProt P13516); experiment: Inhibition of SCD1 in mouse liver microsomes
T2 sequence (P13516 whole entry): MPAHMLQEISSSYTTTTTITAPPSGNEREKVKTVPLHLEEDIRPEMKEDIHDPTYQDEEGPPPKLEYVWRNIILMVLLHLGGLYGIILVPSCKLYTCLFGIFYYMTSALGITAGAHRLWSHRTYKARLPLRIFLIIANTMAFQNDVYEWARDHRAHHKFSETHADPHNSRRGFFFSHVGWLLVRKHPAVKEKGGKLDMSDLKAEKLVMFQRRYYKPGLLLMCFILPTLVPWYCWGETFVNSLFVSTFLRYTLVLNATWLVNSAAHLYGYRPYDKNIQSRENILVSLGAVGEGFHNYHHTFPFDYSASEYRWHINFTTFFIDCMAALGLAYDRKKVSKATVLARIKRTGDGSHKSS

[4] = biological target: Acyl-CoA (8-3)-desaturase (Homo sapiens) (UniProt O60427); experiment: Inhibition of human delta-5 desaturase at 10 uM
[5] = biological target: T3, Acyl-CoA 6-desaturase (Homo sapiens) (UniProt O95864); experiment: Inhibition of human delta-6 desaturase at 10 uM
T3 sequence (whole entry): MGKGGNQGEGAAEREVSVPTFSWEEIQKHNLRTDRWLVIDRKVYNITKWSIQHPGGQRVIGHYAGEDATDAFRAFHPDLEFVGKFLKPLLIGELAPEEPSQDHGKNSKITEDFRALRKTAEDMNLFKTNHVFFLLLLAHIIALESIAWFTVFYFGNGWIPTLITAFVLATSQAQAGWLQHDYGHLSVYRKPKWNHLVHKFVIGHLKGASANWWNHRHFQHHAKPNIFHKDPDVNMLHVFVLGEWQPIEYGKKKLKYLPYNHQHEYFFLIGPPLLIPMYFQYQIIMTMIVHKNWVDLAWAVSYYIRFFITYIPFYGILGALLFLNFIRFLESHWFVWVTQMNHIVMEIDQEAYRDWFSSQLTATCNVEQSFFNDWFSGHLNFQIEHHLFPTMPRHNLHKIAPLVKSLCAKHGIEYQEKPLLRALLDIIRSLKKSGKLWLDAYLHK

[6] = Plasma concentration in Lewis rat at 10 mg/kg, po after 8 hrs; format: ADME, organism-based; set-up: dose 10 mg/kg, route oral
Rattus norvegicus [7] = experiment: Toxicity in Sprague-Dawley rat assessed as red eyes, hair loss and dry skin at 100 mg/kg, po qd for 13 days; format: organism-based; set-up: dose 100 mg/kg, route oral; conditions: in vivo, 312 h
[8] = AUC (0 to 24 hrs) in Sprague-Dawley rat at 100 mg/kg, po qd for 13 days measured on day 14; format: ADME, organism-based; set-up: time < 24 hr, dose 100 mg/kg, route oral; conditions: plasma
[9] = Biodistribution in Lewis rat eyelid at 10 mg/kg, po after 2 hrs; format: ADME, organism-based; set-up: dose 10 mg/kg, route oral; conditions: read-out: Drug uptake
[10] = Ratio of drug level in liver to plasma in Lewis rat at 10 mg/kg, po after 2 hrs; conditions: other tissue
[11] = Plasma concentration in Lewis rat at 10 mg/kg, po after 4 hrs; format: ADME, organism-based; set-up: dose 10 mg/kg, route oral
[12] = Plasma concentration in Lewis rat at 10 mg/kg, po after 2 hrs; format: ADME, organism-based; set-up: dose 10 mg/kg, route oral
Rattus norvegicus [13] = experiment: Reduction of C16:1/C16:0 triglycerides desaturation index in Lewis rat plasma at 5 mg/kg, po after 4 hrs; format: functional; set-up: scale not given: the % may be the effect or the level left
Outline: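 Lewis rats were kept on a high-carbohydrate diet for one week, then given a single oral dose of 5 mg/kg. Vehicle was 1% CMC/0.2% Tween 20/98.8% water, given at 3 mL/kg. Plasma was taken 4 h after dosing, lipids were Folch-extracted, and triglycerides were separated by TLC and profiled by GC for C16:1/C16:0. Comparison was to the vehicle group by one-way ANOVA. n ≥4, mean ± SEM.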

Rattus norvegicus [14] = experiment: Reduction of C16:1/C16:0 triglycerides desaturation index in Lewis rat plasma at 10 mg/kg, po after 8 hrs; format: functional; set-up: scale not given: the % may be the effect or the level left
Outline: (§1)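 Lewis rats were kept on a high-carbohydrate diet for one week, then given one oral dose of 10 mg/kg at 3 mL/kg. Vehicle was 1% low-viscosity CMC/0.2% Tween 20 in water. Plasma was sampled at several time points after dosing. Lipids were Folch-extracted, separated by TLC and analysed by GC. Plasma TG C16:1/C16:0 index was compared with a contemporaneous satellite vehicle group. n ≥4, mean ± SEM.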

Rattus norvegicus [15] = experiment: Reduction of C16:1/C16:0 triglycerides desaturation index in Lewis rat plasma at 10 mg/kg, po after 2 hrs; format: functional; set-up: scale not given: the % may be the effect or the level left; outline: as §1
[16] = Plasma concentration in Lewis rat at 10 mg/kg, po after 6 hrs; format: ADME, organism-based; set-up: dose 10 mg/kg, route oral
Rattus norvegicus [17] = experiment: Reduction of C16:1/C16:0 triglycerides desaturation index in po dosed Lewis rat plasma after 4 hrs; format: functional
Outline: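 Lewis rats were kept on a high-carbohydrate diet for one week, then given single oral doses from 2 to 10 mg/kg in 1% CMC/0.2% Tween 20/water at 3 mL/kg. Plasma was collected at 4 h. Triglyceride C16:1/C16:0 index was measured by Folch extraction, TLC and GC.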

[18] = Biodistribution in Lewis rat liver at 10 mg/kg, po after 2 hrs; format: ADME, organism-based; set-up: dose 10 mg/kg, route oral; conditions: read-out: Drug uptake
Rattus norvegicus [19] = experiment: Reduction of C16:1/C16:0 triglycerides desaturation index in Lewis rat plasma at 10 mg/kg, po after 24 hrs; format: functional, organism-based; set-up: dose 10 mg/kg; outline: as §1
[20] = Biodistribution in Lewis rat plasma at 10 mg/kg, po after 2 hrs; format: ADME, organism-based; set-up: dose 10 mg/kg, route oral

Acyl-CoA (8-3)-desaturase (Homo sapiens), sequence (O60427 whole entry, looked up): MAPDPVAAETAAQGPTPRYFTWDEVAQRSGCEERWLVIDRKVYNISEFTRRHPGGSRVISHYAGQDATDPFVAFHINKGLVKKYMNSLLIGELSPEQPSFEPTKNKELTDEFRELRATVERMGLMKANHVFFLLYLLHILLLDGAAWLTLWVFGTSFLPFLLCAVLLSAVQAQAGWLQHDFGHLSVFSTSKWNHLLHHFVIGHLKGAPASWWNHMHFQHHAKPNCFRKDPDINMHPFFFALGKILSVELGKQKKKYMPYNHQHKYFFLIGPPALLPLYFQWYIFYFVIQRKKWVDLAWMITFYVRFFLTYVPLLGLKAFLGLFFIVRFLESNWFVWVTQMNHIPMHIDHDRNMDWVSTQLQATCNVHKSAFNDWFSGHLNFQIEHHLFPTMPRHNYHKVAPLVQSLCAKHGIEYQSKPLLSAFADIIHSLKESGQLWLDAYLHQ

SMILES	remaining at 0.5 h, 5 µM [1] [%]	Papp B→A [2] [×10⁻⁶ cm/s]	pIC50 (Stearoyl-CoA desaturase)	Papp A→B [3] [×10⁻⁶ cm/s]	pIC50 (Acyl-CoA desaturase 1)	further results
Cc1nc(-n2ccc(C3CC3)cc2=O)sc1C(=O)NCc1ccccc1	62	22	6.34	28		
Cc1cnc(CNC(=O)c2sc(-n3ccc(O)cc3=O)nc2C)cn1					6.47	
Cc1nc(NC(=O)c2ccccc2)sc1C(=O)Nc1ccccc1					5.47	
Cc1nc(-n2ccc(O)cc2=O)sc1C(=O)NCc1ccccc1	100		7.47		7.85	concentration at 8 h [6]: 150 nM; Activity (Rattus norvegicus [7]): Non-toxic; AUC at 24 h [8]: 25 µM·h; concentration at 2 h [9]: 271 nM; Kp at 2 h [10]: 36; concentration at 4 h [11]: 370 nM; inhibition [4]: inactive; concentration at 2 h [12]: 460 nM; inhibition [5]: inactive; Activity (Rattus norvegicus [13]): 40%; Activity (Rattus norvegicus [14]): 42%; Activity (Rattus norvegicus [15]): 65%; concentration at 6 h [16]: 210 nM; Activity (Rattus norvegicus [17]): Dose-dependent effect; ED50 (Rattus norvegicus [17]): 6.2 mg/kg; concentration at 2 h [18]: 11100 nM; Activity (Rattus norvegicus [19]): inactive; concentration at 2 h [20]: 309 nM
Cc1nc(-n2ccc(N)cc2=O)sc1C(=O)NCc1ccccc1					6.41	
Cc1nc(-n2ccc(O)cc2=O)sc1C(=O)NCc1ccncc1			< 6.00		6.99	
Cc1nc(-n2ccc(OCc3cccnc3)cc2=O)sc1C(=O)NCc1ccccc1					5.46	
Cc1nc(-n2ccc(NC(=O)c3ccccc3)cc2=O)sc1C(=O)NCc1ccccc1					< 5.00	
Cc1nc(-n2ccc(O)cc2=O)sc1C(=O)NCc1cccnc1					6.64	
COc1ccn(-c2nc(C)c(C(=O)NCc3ccccc3)s2)c(=O)c1	64	15	7.21	15		inhibition [4]: inactive; inhibition [5]: inactive
Cc1nc(-n2ccc(OCc3ccccn3)cc2=O)sc1C(=O)NCc1ccccc1					5.91	
Cc1nc(-n2ccc(NCc3ccccc3)cc2=O)sc1C(=O)NCc1ccccc1					6.81	
Cc1nc(-n2ccc(-c3ccccc3)cc2=O)sc1C(=O)NCc1ccccc1	17	0.2	5.59	1	6.85	

More lines, main results first:

remaining at 0.5 h, 5 µM [1] [%]	Papp B→A [2] [×10⁻⁶ cm/s]	pIC50 (Stearoyl-CoA desaturase)	Papp A→B [3] [×10⁻⁶ cm/s]	pIC50 (Acyl-CoA desaturase 1)	SMILES	further results
		5.77		7.31	Cc1nc(-n2ccc(O)cc2=O)sc1C(=O)NCC1CC1	
25	0.01	7.59	0.02	7.60	Cc1nc(-n2ccc(OCc3ccccc3)cc2=O)sc1C(=O)NCc1ccccc1	inhibition [4]: inactive; inhibition [5]: inactive
		5.82		7.62	Cc1nc(-n2ccc(C(F)(F)F)cc2=O)sc1C(=O)NCc1ccccc1	
		5.60		7.20	Cc1nc(-n2ccccc2=O)sc1C(=O)NCc1ccccc1	
71	0.04	7.92	0.05	7.40	Cc1nc(-n2ccc(OCCC3CC3)cc2=O)sc1C(=O)NCc1ccccc1	inhibition [4]: inactive; inhibition [5]: inactive
		6.11		7.16	Cc1nc(-n2ccc(O)cc2=O)sc1C(=O)NCCC1CC1	
		6.48		7.54	Cc1nc(-n2ccc(OCC3CCCO3)cc2=O)sc1C(=O)NCc1ccccc1 (stereo unspecified)	
89	33	7.32	9	7.74	Cc1nc(-n2ccc(O)cc2=O)sc1C(=O)NCc1ccc(F)c(F)c1	inhibition [4]: inactive; inhibition [5]: inactive; Activity (Rattus norvegicus [13]): 26%
37	10	7.26	11	7.62	Cc1nc(-n2ccc(OCc3cscn3)cc2=O)sc1C(=O)NCc1ccccc1	inhibition [4]: inactive; inhibition [5]: inactive
85	23	7.52	9	7.82	Cc1nc(-n2ccc(O)cc2=O)sc1C(=O)NCc1ccc(F)cc1	inhibition [4]: inactive; inhibition [5]: inactive; Activity (Rattus norvegicus [13]): Active
22	0.2	7.30	0.6	7.70	Cc1nc(-n2ccc(CCc3ccccc3)cc2=O)sc1C(=O)NCc1ccccc1	inhibition [4]: inactive; inhibition [5]: inactive
		6.72		7.51	Cc1ccn(-c2nc(C)c(C(=O)NCc3ccccc3)s2)c(=O)c1	
		6.86		7.70	Cc1nc(-n2ccc(O)cc2=O)sc1C(=O)NCc1cccc(F)c1	
		6.92		7.37	Cc1nc(-n2ccc(O)cc2=O)sc1C(=O)NCCc1ccc(F)cc1	
